Measurements collected from several papers.
Lines come from different studies, so protocols differ.
Target: Ephrin type-A receptor 1 (EPHA1, Homo sapiens, UniProt P21709)
One construct used (P21709 26-976): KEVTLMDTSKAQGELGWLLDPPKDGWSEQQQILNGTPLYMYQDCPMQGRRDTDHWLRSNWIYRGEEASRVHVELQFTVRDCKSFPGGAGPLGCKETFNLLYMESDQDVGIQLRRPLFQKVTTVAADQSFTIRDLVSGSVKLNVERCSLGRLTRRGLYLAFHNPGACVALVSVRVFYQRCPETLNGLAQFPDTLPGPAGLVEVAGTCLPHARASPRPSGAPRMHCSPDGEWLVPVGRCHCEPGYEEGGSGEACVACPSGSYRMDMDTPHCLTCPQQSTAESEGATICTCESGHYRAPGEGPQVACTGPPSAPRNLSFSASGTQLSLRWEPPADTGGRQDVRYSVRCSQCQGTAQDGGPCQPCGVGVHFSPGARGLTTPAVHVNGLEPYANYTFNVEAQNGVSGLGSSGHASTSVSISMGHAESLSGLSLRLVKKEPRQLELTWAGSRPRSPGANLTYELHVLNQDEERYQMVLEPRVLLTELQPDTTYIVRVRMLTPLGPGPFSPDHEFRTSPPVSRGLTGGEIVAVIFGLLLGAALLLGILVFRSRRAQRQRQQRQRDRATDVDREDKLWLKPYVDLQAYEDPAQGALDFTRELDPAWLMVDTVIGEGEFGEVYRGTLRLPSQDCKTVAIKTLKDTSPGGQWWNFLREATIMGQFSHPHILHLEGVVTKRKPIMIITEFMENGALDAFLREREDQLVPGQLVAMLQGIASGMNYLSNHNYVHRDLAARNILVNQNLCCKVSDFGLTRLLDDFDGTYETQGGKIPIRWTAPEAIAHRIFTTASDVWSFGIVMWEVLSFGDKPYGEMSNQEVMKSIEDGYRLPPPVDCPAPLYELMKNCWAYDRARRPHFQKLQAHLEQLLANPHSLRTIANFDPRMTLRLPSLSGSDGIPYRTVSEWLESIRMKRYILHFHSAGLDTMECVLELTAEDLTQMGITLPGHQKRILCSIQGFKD

C=CC(=O)N1CCC([C@@H]2CCNc3c(C(N)=O)c(-c4ccc(Oc5ccccc5)cc4)nn32)CC1
inhibition (cell-free assay; 1 µM): 25%

COc1ccc2oc(-c3ccc4nc(N)oc4c3)c/c(=N\c3ccccc3NC(=O)CCN)c2c1
remaining binding (binding; 1 µM): 101%

CC(C)S(=O)(=O)c1ccc2nccc(Nc3ccc4sc(C5CCCC5)nc4c3)c2c1
activity vs control (enzyme activity; inhibitor; 1 µM): 100%

Cc1ccc(NC(=O)c2ccnc(C(F)(F)F)c2)cc1-c1cc(OCCO)nc(N2CCOCC2)c1
remaining binding (binding; competition with immobilised ligand; 1 µM): 83%

CCCCC(=O)Nc1ccc(-c2ccc3ncn(CCC)c(=O)c3c2)cn1
remaining binding (binding; competition with immobilised ligand; 0.5 µM): 80%

CC#CC(=O)N1CCC[C@H]1c1nc(-c2ccc(C(=O)Nc3ccccn3)cc2)c2c(N)nccn12
inhibition (enzyme activity; inhibitor; 1 µM): 25%

C1=C/COCc2cc(ccc2OCCN2CCCC2)Nc2nccc(n2)-c2cccc(c2)COC/1
remaining binding (binding; 0.1 µM): 93%

CN1CCN(C(=O)c2ccc(NC(=O)Nc3ccc(N(C)c4ccnc(Nc5ccc(CS(C)(=O)=O)cc5)n4)cc3)cc2)CC1
remaining binding (binding; competition with immobilised ligand; 1 µM): 56%
